In PubChem BioAssay AID493070 (Broad Institute, 2011):
Unmarked numbers belong to inactive results. Active and inactive are the calls of the source.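 The calls were made as follows: active = growth signal loss with fitted half-maximal concentration up to ten times the top valid dose; inconclusive = flat curve with 30 to 70% inhibition, or poor fit; inactive = the rest, including opposite-direction effects.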

Experiment: C. albicans CaCi-2 growth inhibition, compound alone, dose response, counter-screen, Alamar Blue fluorescence, dry powder, set 5 (AID 493070)
Details: 48 h; series mostly up to 26 µM
Summary of the method: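 System – C. albicans CaCi-2 grown without fluconazole · Buffer or medium – RPMI synthetic defined medium · Dosing – test compound delivered to wells by pin transfer · Times – 48 h growth at 37 °C, 2 h dye step · Signal – Alamar Blue fluorescence at 1:200 final, excitation 544 nm, emission 590 nm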

Q: For `CC1CCN(C(=O)Cn2c3ccccc3c3nc4n(c(=O)c32)CCS4)CC1`, which outcome is on record?
A: inactive

Q: Which outcome does the source give for `O=c1c2[nH]c3ccc(F)cc3c2nc2n1CCS2` here?
A: inactive

Q: For `O=C(Cn1c2ccccc2c2nc3n(c(=O)c21)CCS3)N1CCOCC1`, which outcome is on record?
A: inactive

Q: With `COC(=O)Cn1nc(-c2ccccc2)c2ccccc21` as the compound, how does the outcome read?
A: inactive

Q: For `COC(=O)Cn1c(-c2ccccc2)nc2ccccc21`, which outcome is on record?
A: inactive

Q: Which outcome does the source give for `O=C(Cn1c2ccc(F)cc2c2nc3n(c(=O)c21)CCS3)N1CCCC1` here?
A: inactive

Q: For `COC(=O)Cn1nc(-c2ccc(C)cc2)c2ccccc21`, which outcome is on record?
A: inactive

Q: Which activity change, negative = inhibition does the source give for `COc1ccc2c(c1)c1nc3n(c(=O)c1n2CC(=O)N1CCC(C)CC1)CCS3` here?
A: 0.019% [at 2.6 µM]

Q: With `COc1ccc(NC(=O)Cn2c3ccccc3c3nc4n(c(=O)c32)CCS4)cc1` as the compound, how does the outcome read?
A: inactive

Q: Which outcome does the source give for `CCN(CC)C(=O)Cn1c2ccc(F)cc2c2nc3n(c(=O)c21)CCS3` here?
A: inactive

Q: Which outcome does the source give for `O=C(Cn1c2ccccc2c2ccncc21)N1CCCCC1` here?
A: inactive

Q: With `O=c1c2[nH]c3ccccc3c2nc2n1CCS2` as the compound, how does the outcome read?
A: inactive

Q: For `O=C(O)Cn1nc(-c2ccccc2)c2ccccc21`, which outcome is on record?
A: inactive

Q: Which outcome does the source give for `COC(=O)Cn1nc(-c2ccc(Cl)cc2)c2ccccc21` here?
A: inactive

Q: Which outcome does the source give for `COc1ccc2c(c1)c1nc3n(c(=O)c1n2CC(=O)N1CCC(Cc2ccccc2)CC1)CCS3` here?
A: inactive

Q: For `O=C(Cn1c2ccccc2c2nc3n(c(=O)c21)CCS3)NCCc1ccc(Cl)cc1`, which outcome is on record?
A: inactive

Q: With `CCN(CC)C(=O)Cn1c2ccccc2c2nc3n(c(=O)c21)CCS3` as the compound, how does the outcome read?
A: inactive

Q: Which outcome does the source give for `N#Cc1cccc(N2CCN(C(=O)c3ccc(Cl)cc3)CC2)n1` here?
A: inactive
